Assays:
Assay type in all cases: functional, cell-based
CNE = assay: Cytotoxicity against human CNE1 cells after 48 hrs by MTT assay
In short: (§1)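 Growth inhibition in nasopharyngeal carcinoma lines (CNE1, CNE2, HONE-1, SUNE-1) and HT-29 colon cells. IC50 values are the mean ± SD of three experiments, with cisplatin as positive control.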

CNE-2 = assay: Cytotoxicity against human CNE2 cells after 48 hrs by MTT assay; conditions: CNE-2, 48 h; in short: as §1
HONE1 cell line = assay: Cytotoxicity against human HONE1 cells after 48 hrs by MTT assay; conditions: HONE1, 48 h; in short: as §1
SUNE1 = assay: Cytotoxicity against human SUNE1 cells after 48 hrs by MTT assay; conditions: SUNE1, 48 h; in short: as §1
HT-29 = assay: Cytotoxicity against human HT-29 cells after 48 hrs by MTT assay; conditions: HT-29, 48 h; in short: as §1

Row | SMILES | IC50 (CNE) | IC50 (CNE-2) | IC50 (HONE1 cell line) | IC50 (SUNE1) | IC50 (HT-29)
1 | C=C1C(=O)O[C@@H]2[C@@H]3[C@@]4(C=C[C@@]3(C)[C@]3(C4)C(=O)O[C@@H]4[C@H]5C(C)=CC[C@H]5[C@](C)(O)C[C@H](O)[C@H]43)[C@](C)(O)CC[C@@H]12 | > 10 µM | > 10 µM | > 10 µM | > 10 µM | > 10 µM
2 | C/C=C(\C)C(=O)O[C@H]1C[C@@](C)(O)[C@@H]2CC=C(C)[C@@H]2[C@H]2OC(=O)[C@H](C)[C@@H]21 | > 10 µM | > 10 µM | > 10 µM | > 10 µM | > 10 µM
3 | C=C1C(=O)O[C@H]2[C@H]1[C@@H](OC(=O)/C(C)=C/C)C[C@@](C)(O)[C@]13C=C[C@](C)([C@H]21)[C@]1(C3)C(=O)O[C@@H]2[C@H]3C(C)=CC[C@H]3[C@](C)(O)C[C@H](O)[C@H]21 | > 10 µM | > 10 µM | 7.5 µM | > 10 µM | > 10 µM
4 | C=C1C(=O)O[C@@H]2[C@@H]3[C@@]4(C=C[C@@]3(C)[C@]3(C4)C(=O)O[C@@H]4[C@H]5C(C)=CC(=O)C5=C(C)CC[C@H]43)[C@](C)(O)CC[C@@H]12 | > 10 µM | > 10 µM | > 10 µM | > 10 µM | > 10 µM
5 | C/C=C(\C)C(=O)O[C@H]1CC(C)=C2C[C@H](O)[C@](C)(O)[C@@H]2[C@H]2OC(=O)[C@@H](C)[C@@H]21 | > 10 µM | > 10 µM | > 10 µM | > 10 µM | > 10 µM
6 | CC1=CC[C@@H]2[C@H]1[C@H]1OC(=O)[C@H](C)[C@@H]1[C@@H](O)C[C@@]2(C)O | > 10 µM | > 10 µM | > 10 µM | > 10 µM | > 10 µM
7 | C=C1C(=O)O[C@@H]2[C@H]3C(C)=CC[C@H]3[C@](C)(O)C[C@H](OC(=O)/C(C)=C\C)[C@@H]12 | 7.3 µM | 7.4 µM | 7.6 µM | 5.6 µM | > 10 µM
8 | C/C=C(\C)C(=O)O[C@H]1C[C@@](C)(O)[C@]23C=C[C@](C)([C@@H]2[C@H]2OC(=O)[C@@H](C)[C@@H]21)[C@]1(C3)C(=O)O[C@@H]2[C@H]3C(C)=CC[C@H]3[C@](C)(O)C[C@H](O)[C@H]21 | > 10 µM | 9.9 µM | 9.2 µM | > 10 µM | > 10 µM

Reference: ChEMBL document CHEMBL4330168, “Monomeric and Dimeric Cytotoxic Guaianolide-Type Sesquiterpenoids from the Aerial Parts of Chrysanthemum indicum” (J Nat Prod, 2019)
